The target in experiment [1] is Testis-specific serine/threonine-protein kinase 1 (Homo sapiens) (UniProt Q9BXA7). The experiment can be described thus: Inhibition of recombinant human N-terminal GST-tagged TSSK1 (1 to 367 residues) expressed in Escherichia coli assessed as remaining activity at 1 uM using KKKVSRSGLYRSPSMPENLNRPR as substrate incubated for 30 mins in presence of [gamma-33P]ATP by filter binding method relative to control.

Experiment [2] has as its target Eukaryotic elongation factor 2 kinase (Homo sapiens) (UniProt O00418). The experiment can be described thus: Inhibition of recombinant human N-terminal GST-tagged EF2K (2 to 725 residues) expressed in Escherichia coli assessed as remaining activity at 1 uM using RKKFGESKTKTKEFL as substrate incubated for 30 mins in presence of [gamma-33P]ATP by filter binding method relative to control.

The target of experiment [3] is Calcium/calmodulin-dependent protein kinase kinase 2 (Homo sapiens) (UniProt Q96RR4). The experiment can be described thus: Inhibition of recombinant human N-terminal GST-tagged CAMKKbeta (1 to 541 residues) expressed in Escherichia coli assessed as remaining activity at 1 uM using DGEFLRTSCGSPNYAARRR as substrate incubated for 30 mins in presence of [gamma-33P]ATP by filter binding method relative to control.
Chain of Calcium/calmodulin-dependent protein kinase kinase 2 (Homo sapiens) (Q96RR4 2-588 limits assumed): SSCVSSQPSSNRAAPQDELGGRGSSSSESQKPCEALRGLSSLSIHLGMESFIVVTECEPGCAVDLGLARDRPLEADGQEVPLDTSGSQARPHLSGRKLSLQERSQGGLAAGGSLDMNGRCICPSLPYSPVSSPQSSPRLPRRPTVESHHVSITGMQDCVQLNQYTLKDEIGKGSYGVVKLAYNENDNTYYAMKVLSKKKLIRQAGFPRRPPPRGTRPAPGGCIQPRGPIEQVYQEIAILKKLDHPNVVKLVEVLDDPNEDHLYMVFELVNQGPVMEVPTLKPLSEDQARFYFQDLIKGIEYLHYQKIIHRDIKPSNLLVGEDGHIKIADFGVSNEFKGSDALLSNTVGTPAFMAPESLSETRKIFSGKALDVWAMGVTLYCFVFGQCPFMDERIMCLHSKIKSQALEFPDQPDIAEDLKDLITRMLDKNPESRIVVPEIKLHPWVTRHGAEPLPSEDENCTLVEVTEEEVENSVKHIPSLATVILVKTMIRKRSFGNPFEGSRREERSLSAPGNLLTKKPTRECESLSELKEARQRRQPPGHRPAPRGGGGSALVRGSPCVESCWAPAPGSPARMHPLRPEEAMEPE

In experiment [4] the target is Misshapen-like kinase 1 (Homo sapiens) (UniProt Q8N4C8). The experiment can be described thus: Inhibition of recombinant human N-terminal GST-tagged MINK1 (1 to 320 residues) expressed in baculovirus infected Sf21 cells assessed as remaining activity at 1 uM using MBP as substrate incubated for 30 mins in presence of [gamma-33P]ATP by filter binding method relative to control.

In experiment [5] the target is Receptor tyrosine-protein kinase erbB-4 (Homo sapiens) (UniProt Q15303). Nature of the experiment: Inhibition of recombinant human N-terminal His6-tagged HER4 (706 to 991 residues) expressed in baculovirus infected Sf21 cells assessed as remaining activity at 1 uM using Poly (Glu,Tyr) as substrate incubated for 30 mins in presence of [gamma-33P]ATP by filter binding method relative to control.
Chain of Receptor tyrosine-protein kinase erbB-4 (Homo sapiens) (Q15303 whole entry, the tested form may be a part): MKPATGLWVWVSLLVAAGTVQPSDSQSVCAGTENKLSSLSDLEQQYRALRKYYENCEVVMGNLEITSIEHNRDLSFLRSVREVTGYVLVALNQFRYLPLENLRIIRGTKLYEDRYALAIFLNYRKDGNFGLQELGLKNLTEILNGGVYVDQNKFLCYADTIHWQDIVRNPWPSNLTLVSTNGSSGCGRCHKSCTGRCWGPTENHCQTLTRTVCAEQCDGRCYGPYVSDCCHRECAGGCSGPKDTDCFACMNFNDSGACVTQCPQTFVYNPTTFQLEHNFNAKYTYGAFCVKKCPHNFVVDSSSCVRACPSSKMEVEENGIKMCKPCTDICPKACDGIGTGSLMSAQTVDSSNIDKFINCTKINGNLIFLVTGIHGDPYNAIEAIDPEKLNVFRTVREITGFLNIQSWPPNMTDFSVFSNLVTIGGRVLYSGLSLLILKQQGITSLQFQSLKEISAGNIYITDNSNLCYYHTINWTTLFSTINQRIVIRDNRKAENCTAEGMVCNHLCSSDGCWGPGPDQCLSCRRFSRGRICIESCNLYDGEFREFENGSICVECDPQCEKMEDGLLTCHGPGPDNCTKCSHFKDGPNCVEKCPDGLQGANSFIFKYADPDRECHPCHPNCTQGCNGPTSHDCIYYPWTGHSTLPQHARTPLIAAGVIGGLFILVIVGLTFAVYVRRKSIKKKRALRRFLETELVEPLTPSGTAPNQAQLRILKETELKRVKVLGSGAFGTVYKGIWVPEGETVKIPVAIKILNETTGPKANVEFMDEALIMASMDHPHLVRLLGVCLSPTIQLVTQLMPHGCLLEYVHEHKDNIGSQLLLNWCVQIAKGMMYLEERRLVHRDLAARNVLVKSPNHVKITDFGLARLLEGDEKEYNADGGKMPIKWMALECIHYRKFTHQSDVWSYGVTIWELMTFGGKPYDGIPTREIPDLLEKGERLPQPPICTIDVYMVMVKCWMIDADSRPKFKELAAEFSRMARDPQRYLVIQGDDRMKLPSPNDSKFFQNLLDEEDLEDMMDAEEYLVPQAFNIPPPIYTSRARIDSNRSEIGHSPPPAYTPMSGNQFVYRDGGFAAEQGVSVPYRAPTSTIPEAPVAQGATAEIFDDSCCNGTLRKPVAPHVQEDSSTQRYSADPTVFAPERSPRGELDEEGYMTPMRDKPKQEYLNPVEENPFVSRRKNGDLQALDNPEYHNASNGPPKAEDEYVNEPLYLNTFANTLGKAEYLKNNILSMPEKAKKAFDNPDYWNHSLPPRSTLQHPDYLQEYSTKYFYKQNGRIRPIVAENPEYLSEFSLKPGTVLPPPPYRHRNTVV

Experiment [6] concerns the target MAP kinase-interacting serine/threonine-protein kinase 2 (Homo sapiens) (UniProt Q9HBH9). Nature of the experiment: Inhibition of recombinant human N-terminal GST/C-terminal His6-tagged MNK2alpha (2 to 465 residues) expressed in Escherichia coli assessed as remaining activity at 1 uM using eIF4E as substrate incubated for 30 mins in presence of [gamma-33P]ATP by filter binding method relative to control.

Experiment [7] deals with Serine/threonine-protein kinase tousled-like 1 (Homo sapiens) (UniProt Q9UKI8). Nature of the experiment: Inhibition of recombinant human N-terminal GST-tagged TLK1 (1 to 766 residues) expressed in Escherichia coli assessed as remaining activity at 1 uM using MBP as substrate incubated for 30 mins in presence of [gamma-33P]ATP by filter binding method relative to control.
Chain of Serine/threonine-protein kinase tousled-like 1 (Homo sapiens) (Q9UKI8 whole entry, the tested form may be a part): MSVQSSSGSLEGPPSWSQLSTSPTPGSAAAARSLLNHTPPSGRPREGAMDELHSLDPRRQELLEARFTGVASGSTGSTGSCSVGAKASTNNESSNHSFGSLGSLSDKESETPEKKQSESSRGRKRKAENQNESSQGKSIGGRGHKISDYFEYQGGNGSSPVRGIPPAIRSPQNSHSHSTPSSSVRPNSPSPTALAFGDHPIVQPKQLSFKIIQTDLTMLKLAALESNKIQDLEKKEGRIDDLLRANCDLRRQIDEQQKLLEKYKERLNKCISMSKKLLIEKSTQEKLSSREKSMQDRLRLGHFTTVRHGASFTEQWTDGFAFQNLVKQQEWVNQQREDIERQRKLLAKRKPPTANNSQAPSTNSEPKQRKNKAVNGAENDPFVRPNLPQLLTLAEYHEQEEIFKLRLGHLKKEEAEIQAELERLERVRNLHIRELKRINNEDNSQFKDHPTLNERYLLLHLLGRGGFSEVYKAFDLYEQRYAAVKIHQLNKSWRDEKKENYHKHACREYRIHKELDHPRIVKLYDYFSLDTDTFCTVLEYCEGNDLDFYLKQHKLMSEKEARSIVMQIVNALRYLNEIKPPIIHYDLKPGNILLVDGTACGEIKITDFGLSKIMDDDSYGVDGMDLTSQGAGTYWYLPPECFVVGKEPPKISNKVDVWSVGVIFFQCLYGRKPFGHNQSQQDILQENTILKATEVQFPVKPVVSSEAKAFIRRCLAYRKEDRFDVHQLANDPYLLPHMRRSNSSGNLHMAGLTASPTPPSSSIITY

For experiment [8], the target named is Mitogen-activated protein kinase 10 (Homo sapiens) (UniProt P53779). The experiment can be described thus: Inhibition of recombinant human N-terminal GST/C-terminal His6-tagged JNK3 (40 to 422 residues) expressed in Escherichia coli assessed as remaining activity at 1 uM using ATF2 as substrate incubated for 30 mins in presence of [gamma-33P]ATP by filter binding method relative to control.

For experiment [9], the target named is Tyrosine-protein kinase JAK2 (Homo sapiens) (UniProt O60674). Nature of the experiment: Inhibition of JAK2 (unknown origin) assessed as remaining activity at 1 uM relative to control. The gist of the method:
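Dundee panel of 140 protein kinases, tested at a single 1 μM concentration. Each assay was run in triplicate. Remaining activity is expressed relative to a control reaction without inhibitor, as mean ± S.D. Conditions for each kinase were those of the screening centre.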

Experiment [10] deals with Insulin-like growth factor 1 receptor (Homo sapiens) (UniProt P08069). The experiment can be described thus: Inhibition of human IGF1R at 1 uM using polyEY as substrate in presence of 33P-ATP by ProQinase assay.
Chain of Insulin-like growth factor 1 receptor (Homo sapiens) (P08069 31-736 limits assumed): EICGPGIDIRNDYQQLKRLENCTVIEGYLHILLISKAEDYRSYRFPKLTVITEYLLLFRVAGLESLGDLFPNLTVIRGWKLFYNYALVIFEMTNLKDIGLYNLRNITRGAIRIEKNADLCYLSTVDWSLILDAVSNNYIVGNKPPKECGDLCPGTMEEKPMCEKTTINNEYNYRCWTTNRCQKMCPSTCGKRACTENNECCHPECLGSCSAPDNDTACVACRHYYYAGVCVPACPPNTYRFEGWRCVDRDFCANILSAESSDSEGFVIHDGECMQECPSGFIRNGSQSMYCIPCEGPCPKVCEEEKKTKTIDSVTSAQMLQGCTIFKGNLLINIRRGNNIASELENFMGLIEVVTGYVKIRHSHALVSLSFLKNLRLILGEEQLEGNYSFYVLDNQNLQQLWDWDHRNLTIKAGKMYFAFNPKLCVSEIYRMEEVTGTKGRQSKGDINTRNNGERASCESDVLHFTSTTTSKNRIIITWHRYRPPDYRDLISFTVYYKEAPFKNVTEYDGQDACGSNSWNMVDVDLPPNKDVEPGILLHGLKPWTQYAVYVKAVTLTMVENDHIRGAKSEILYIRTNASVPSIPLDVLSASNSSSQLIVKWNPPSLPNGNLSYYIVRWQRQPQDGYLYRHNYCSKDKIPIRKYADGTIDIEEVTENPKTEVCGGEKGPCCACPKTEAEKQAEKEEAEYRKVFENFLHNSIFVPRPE
Chain of Insulin-like growth factor 1 receptor (Homo sapiens) (P08069 741-1367 limits assumed): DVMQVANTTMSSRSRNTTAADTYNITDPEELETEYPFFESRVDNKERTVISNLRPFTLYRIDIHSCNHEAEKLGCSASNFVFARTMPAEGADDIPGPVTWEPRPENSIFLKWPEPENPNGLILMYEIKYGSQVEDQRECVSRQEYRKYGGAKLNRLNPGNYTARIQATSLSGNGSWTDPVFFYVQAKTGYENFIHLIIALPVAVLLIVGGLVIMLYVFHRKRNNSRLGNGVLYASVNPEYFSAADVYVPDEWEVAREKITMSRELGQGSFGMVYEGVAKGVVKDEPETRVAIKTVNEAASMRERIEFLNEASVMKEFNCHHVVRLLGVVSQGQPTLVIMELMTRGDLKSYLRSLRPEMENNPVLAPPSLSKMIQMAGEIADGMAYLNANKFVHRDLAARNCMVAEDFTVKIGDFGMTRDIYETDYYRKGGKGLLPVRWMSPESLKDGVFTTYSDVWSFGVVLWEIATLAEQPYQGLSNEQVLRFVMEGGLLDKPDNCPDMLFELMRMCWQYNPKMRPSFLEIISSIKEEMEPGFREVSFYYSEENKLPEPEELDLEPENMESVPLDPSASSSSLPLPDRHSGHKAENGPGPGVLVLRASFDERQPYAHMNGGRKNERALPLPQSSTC
Experiment [11] addresses Receptor tyrosine-protein kinase erbB-4 (Homo sapiens) (UniProt Q15303). Nature of the experiment: Inhibition of human ERBB4 at 1 uM using polyEy as substrate in presence of 33P-ATP by ProQinase assay.
For experiment [12], the target named is Ephrin type-A receptor 2 (Homo sapiens) (UniProt P29317). The experiment can be described thus: Inhibition of human EPHA2 at 1 uM using polyEy as substrate in presence of 33P-ATP by ProQinase assay.
Experiment [13] deals with Ephrin type-B receptor 1 (Homo sapiens) (UniProt P54762). Nature of the experiment: Inhibition of human EPHB1 at 1 uM using polyEY as substrate in presence of 33P-ATP by ProQinase assay.
Experiment [14] deals with Tyrosine-protein kinase Tec (Homo sapiens) (UniProt P42680). The experiment can be described thus: Inhibition of human TEC at 1 uM using polyEY as substrate in presence of 33P-ATP by ProQinase assay.
Experiment [15] has as its target MAP kinase-activated protein kinase 3 (Homo sapiens) (UniProt Q16644). The experiment can be described thus: Inhibition of human MAPKAPK3 at 1 uM using bio-4xCHKT as substrate in presence of 33P-ATP by ProQinase assay.
In experiment [16] the target is Serine/threonine-protein kinase Sgk2 (Homo sapiens) (UniProt Q9HBY8). Nature of the experiment: Inhibition of human SGK2 at 1 uM using RBER-GSK3 as substrate in presence of 33P-ATP by ProQinase assay.
Chain of Serine/threonine-protein kinase Sgk2 (Homo sapiens) (Q9HBY8 whole entry): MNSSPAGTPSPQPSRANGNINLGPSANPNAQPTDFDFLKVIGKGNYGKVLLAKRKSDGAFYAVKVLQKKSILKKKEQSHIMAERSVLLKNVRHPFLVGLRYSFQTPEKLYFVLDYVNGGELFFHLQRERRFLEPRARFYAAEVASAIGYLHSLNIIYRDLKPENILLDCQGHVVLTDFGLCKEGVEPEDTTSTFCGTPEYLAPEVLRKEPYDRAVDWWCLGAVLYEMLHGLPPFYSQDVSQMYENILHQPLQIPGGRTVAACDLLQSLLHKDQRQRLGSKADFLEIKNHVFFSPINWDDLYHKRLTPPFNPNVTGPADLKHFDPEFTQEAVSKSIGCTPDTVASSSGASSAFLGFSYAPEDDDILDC
Experiment [17] concerns the target CDK9/cyclin T1 (Homo sapiens) (UniProt O60563+P50750). Nature of the experiment: Inhibition of human CDK9/CyclinT1 at 1 uM using RBER-CHKtide as substrate in presence of 33P-ATP by ProQinase assay. Type of experiment: protein-complex assay.
Experiment [18] has as its target Serine/threonine-protein kinase Nek6 (Homo sapiens) (UniProt Q9HC98). Nature of the experiment: Inhibition of human NEK6 at 1 uM using RBER-GSK3 as substrate in presence of 33P-ATP by ProQinase assay.
Experiment [19] concerns the target Ephrin type-A receptor 3 (Homo sapiens) (UniProt P29320). The experiment can be described thus: Inhibition of human EPHA3 at 1 uM using polyEY as substrate in presence of 33P-ATP by ProQinase assay.
Experiment [20] concerns the target Serine/threonine-protein kinase N1 (Homo sapiens) (UniProt Q16512). Nature of the experiment: Inhibition of human PRK1 at 1 uM using RBER-CHKtide as substrate in presence of 33P-ATP by ProQinase assay.
Experiment [21] addresses Activin receptor type-1-like (Homo sapiens) (UniProt P37023). Nature of the experiment: Inhibition of human ACVRL1 at 1 uM using casein as substrate in presence of 33P-ATP by ProQinase assay.
Experiment [22] addresses Choline kinase alpha (Homo sapiens) (UniProt P35790). Nature of the experiment: Inhibition of recombinant human N-terminal GST-tagged CHKalpha (1 to 457 residues) expressed in Escherichia coli at 1 uM using choline chloride as substrate incubated for 40 mins by ADP-Glo assay.
The target in experiment [23] is PI3-kinase p110-delta/p85-alpha (Homo sapiens, UniProt O00329). The experiment can be described thus: Inhibition of human PIK3CD/PIK3R1 using PIP2/PS as substrate by ADP-Glo assay. Type of experiment: protein-complex assay. For orientation: ADP-Glo turns the ADP formed in a reaction into a luminescent signal.
Experiment [24] addresses Phosphatidylinositol 3-kinase C2 domain-containing subunit gamma (Homo sapiens, UniProt O75747). The experiment can be described thus: Inhibition of human PIK3C2G using PIP2/PS as substrate by ADP-Glo assay.

Each structure is given as a SMILES string. Activity calls are given as the source filed them. The calls are words filed in the database; no cut-off is given here.

Chain of Testis-specific serine/threonine-protein kinase 1 (Homo sapiens) (Q9BXA7 whole entry, the tested form may be a part): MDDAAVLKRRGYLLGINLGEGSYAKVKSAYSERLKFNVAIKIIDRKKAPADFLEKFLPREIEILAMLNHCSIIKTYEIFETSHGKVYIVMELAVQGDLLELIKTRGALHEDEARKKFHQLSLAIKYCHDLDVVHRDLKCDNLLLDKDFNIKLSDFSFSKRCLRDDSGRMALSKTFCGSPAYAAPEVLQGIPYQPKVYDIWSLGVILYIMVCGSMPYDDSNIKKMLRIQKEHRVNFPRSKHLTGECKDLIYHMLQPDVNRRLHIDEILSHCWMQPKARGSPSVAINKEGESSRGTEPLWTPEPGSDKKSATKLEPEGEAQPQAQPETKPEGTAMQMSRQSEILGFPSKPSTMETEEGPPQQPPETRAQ
Chain of Serine/threonine-protein kinase Nek6 (Homo sapiens) (Q9HC98 whole entry): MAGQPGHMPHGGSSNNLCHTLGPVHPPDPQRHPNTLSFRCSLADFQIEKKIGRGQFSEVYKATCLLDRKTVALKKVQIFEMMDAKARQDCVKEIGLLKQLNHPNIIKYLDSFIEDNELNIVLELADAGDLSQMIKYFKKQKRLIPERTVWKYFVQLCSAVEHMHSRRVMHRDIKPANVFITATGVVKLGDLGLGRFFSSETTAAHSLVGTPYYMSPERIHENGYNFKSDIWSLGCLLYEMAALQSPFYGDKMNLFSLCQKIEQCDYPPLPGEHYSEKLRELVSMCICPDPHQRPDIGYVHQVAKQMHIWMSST

A word on the IC50: it is the concentration needed to halve the response being measured. Read a high IC50 as weaker potency. Take `CC(C)(O)CNc1ncc(-c2ccnc(Nc3ccnc(Cl)c3)n2)c(CC2CC2)n1`: the Activity was 118% in experiment [1]; 115% in [2]; 108% in experiment [3]; 103% in experiment [4]; 101% in experiment [5]; 100% in experiment [6]. Moreover, the Activity stood at 100% in experiment [7], 95% in [8] and 93% in [9]. In addition, the inhibition result in [10], in experiment [11], in experiment [12], in experiment [13], in experiment [14] and in [15] was “inactive” in each case. Also, the inhibition result in [16], in [17], in experiment [18], in experiment [19], in experiment [20] and in experiment [21] was “inactive” throughout. Further, the inhibition entry in experiment [22] was “inactive”. Also, the 50% inhibitory concentration (IC50) in experiment [23] and in experiment [24] was greater than 10 µM each time.

For the origin of these results see ChEMBL document CHEMBL5705899 (Biochem J, 2014).
